ChEMBL document CHEMBL4184296, “Novel inhibitors of Staphylococcus aureus RnpA that synergize with mupirocin” (Bioorg Med Chem Lett, 2018)
Values after ≈ are worked out from the molar mass of the structure shown.

Columns and labels:
[1] = tested on: HepG2; assay: Cytotoxicity against human HepG2 cells assessed as reduction in cell viability after 24 hrs by MTT assay; type: cell-based; settings: hepg2, 24 h
Outline: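 Human HepG2 hepatocytes; overt cytotoxicity measured by MTT method. Value reported as the lowest concentration causing cytotoxicity.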

[2] = molecular target: T1, Ribonuclease P protein component (Staphylococcus aureus, UniProt P0A0H5); assay: Inhibition of Staphylococcus aureus RnpA-mediated mRNA degradation after 15 to 30 mins by ethidium bromide staining based agarose gel electrophoresis
T1 sequence (P0A0H5 whole entry): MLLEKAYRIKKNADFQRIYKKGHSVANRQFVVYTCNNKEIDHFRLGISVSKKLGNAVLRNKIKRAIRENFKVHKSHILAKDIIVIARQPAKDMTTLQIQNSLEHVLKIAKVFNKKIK
Outline: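 Recombinant S. aureus RnpA (≥97% purity) tested for inhibition of in vitro mRNA degradation.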

[3] = tested on: Staphylococcus aureus; assay: Antibacterial activity against Staphylococcus aureus UAMS-1 after 18 hrs by Mueller-Hinton broth analysis; type: functional; settings: UAMS-1, 18 h
Outline: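 S. aureus UAMS-1, a methicillin-sensitive osteomyelitis clinical isolate, tested by CLSI broth method in 96-well format. MIC taken as the lowest compound concentration with no visible growth.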

[4] = Inhibition of Staphylococcus aureus RnpA/RnpB-mediated tRNA cleavage after 15 mins by ethidium bromide staining based polyacrylamide gel electrophoresis
Outline: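 RNase P reconstituted from equimolar S. aureus RnpA and rnpB; inhibition of in vitro tRNA maturation (cleavage) measured.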

[5] = tested on: Staphylococcus aureus; assay: Potentiation of mupirocin-induced antibacterial activity against Staphylococcus aureus UAMS-1 assessed as fractional inhibitory concentration index at 0.5 ug/ml by checkerboard assay; type: functional
Outline: (§1)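 Checkerboard assay: wells seeded with 1 × 10^5 CFU ml-1 S. aureus UAMS-1. Test compound in 2-fold steps (0, 0.5, 1, 2, 4, 8, 16, 32 µg/mL) crossed with mupirocin (0, 0.03125, 0.0625, 0.125 µg/mL). Plates incubated 18 h at 37 °C, then growth read. FICI = (MIC compound combined / MIC alone) + (MIC mupirocin combined / MIC mupirocin alone).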

[6] = tested on: Staphylococcus aureus; assay: Potentiation of mupirocin-induced antibacterial activity against Staphylococcus aureus UAMS-1 assessed as mupirocin MIC at 8 ug/ml by checkerboard assay (reference value: 0.125 microg/ml); type: functional; outline: as §1
[7] = tested on: Staphylococcus aureus; assay: Potentiation of mupirocin-induced antibacterial activity against Staphylococcus aureus UAMS-1 assessed as fractional inhibitory concentration index at 4 ug/ml by checkerboard assay; type: functional; outline: as §1
[8] = tested on: Staphylococcus aureus; assay: Potentiation of mupirocin-induced antibacterial activity against Staphylococcus aureus UAMS-1 assessed as fractional inhibitory concentration index at 16 ug/ml by checkerboard assay; type: functional; outline: as §1
[9] = tested on: Staphylococcus aureus; assay: Potentiation of mupirocin-induced antibacterial activity against Staphylococcus aureus UAMS-1 assessed as fractional inhibitory concentration index at 8 ug/ml by checkerboard assay; type: functional; outline: as §1
[10] = tested on: Staphylococcus aureus; assay: Potentiation of mupirocin-induced antibacterial activity against Staphylococcus aureus UAMS-1 assessed as mupirocin MIC at 4 ug/ml by checkerboard assay (reference value: 0.125 microg/ml); type: functional; outline: as §1
[11] = tested on: Staphylococcus aureus; assay: Potentiation of mupirocin-induced antibacterial activity against Staphylococcus aureus UAMS-1 assessed as mupirocin MIC at 2 ug/ml by checkerboard assay (reference value: 0.125 microg/ml); type: functional; outline: as §1
[12] = tested on: Staphylococcus aureus; assay: Potentiation of mupirocin-induced antibacterial activity against Staphylococcus aureus UAMS-1 assessed as fractional inhibitory concentration index at 1 ug/ml by checkerboard assay; type: functional; outline: as §1
[13] = tested on: Staphylococcus aureus; assay: Potentiation of mupirocin-induced antibacterial activity against Staphylococcus aureus UAMS-1 assessed as mupirocin MIC at 1 ug/ml by checkerboard assay (reference value: 0.125 microg/ml); type: functional; outline: as §1

IC50 [2] | MIC [3] | IC50 [4] | SMILES | MTC [1] | further results
40 µM | 64 µg/mL (≈ 146 µM) | 50 µM | CC(C)c1ccc(OCC(=O)NNC(=S)NC(=O)c2ccc(-c3ccccc3)o2)cc1 | 64 µg/mL | 
100 µM | 32 µg/mL (≈ 68.9 µM) | 175 µM | Cc1cc(/C=C(/C#N)C(=O)Nc2cccc(Br)c2)c(C)n1-c1ccc(C(=O)O)cc1 | 25 µg/mL | 
25 µM |  |  | CC(C)c1ccc(OCC(=O)NNC(=S)NC(=O)Cc2ccco2)cc1 | 32 µg/mL | 
< 50 µM |  | < 50 µM | CC(C)c1ccc(OCC(=O)NNC(=S)NC(=O)c2cc3cc(F)ccc3[nH]2)cc1 | 256 µg/mL | 
> 500 µM | 64 µg/mL (≈ 172 µM) | 350 µM | CC(C)c1ccc(OCC(=O)NNC(=S)NC(=O)c2ccccc2)cc1 | 512 µg/mL | 
 |  | 100 µM | CC(C)c1ccc(OCC(=O)NNC(=S)NC(=O)c2cc3ccccc3s2)cc1 | 512 µg/mL | 
250 µM | 64 µg/mL (≈ 170 µM) | 25 µM | CC(C)c1ccc(OCC(=O)NNC(=S)NC(=O)c2cccs2)cc1 | > 256 µg/mL | 
 |  | 50 µM | CC(C)c1ccc(OCC(=O)NNC(=S)NC(=O)c2cc3ccccc3n2C)cc1 | > 256 µg/mL | 
 |  | 1 µM | CC(C)c1ccc(OCC(=O)NNC(=S)NC(=O)c2ccccn2)cc1 | > 128 µg/mL | fractional inhibitory concentration index (FICI) [8]: 0.625; fractional inhibitory concentration index (FICI) [5]: 0.516; MIC [6]: 0.0625 µg/mL; fractional inhibitory concentration index (FICI) [9]: 0.5
 |  | 105 µM | Cc1ccc(C(=O)NC(=S)NNC(=O)COc2ccc(C(C)C)cc2)o1 | > 128 µg/mL | fractional inhibitory concentration index (FICI) [5]: 0.53; fractional inhibitory concentration index (FICI) [7]: 0.5; MIC [10]: 0.0312 µg/mL
 |  | 40 µM | CC(C)c1ccc(OCC(=O)NNC(=S)NC(=O)c2ccc(Br)o2)cc1 | > 128 µg/mL | fractional inhibitory concentration index (FICI) [5]: 0.516; fractional inhibitory concentration index (FICI) [9]: 0.375; MIC [11]: 0.0625 µg/mL
 |  | 150 µM | Cc1ccoc1C(=O)NC(=S)NNC(=O)COc1ccc(C(C)C)cc1 | > 128 µg/mL | 
 |  | 100 µM | CC(C)c1ccc(OCC(=O)NNC(=S)NC(=O)c2cc3cc(Cl)ccc3[nH]2)cc1 | 256 µg/mL | 
 |  | > 500 µM | CC(C)c1ccc(OCC(=O)NNC(=S)NC(=O)c2ccno2)cc1 | > 128 µg/mL | 
 |  | 90 µM | CC(C)c1ccc(OCC(=O)NNC(=S)NC(=O)c2nc3ccccc3[nH]2)cc1 | 512 µg/mL | 
 |  | 0.5 µM | CC(C)c1ccc(OCC(=O)NNC(=S)NC(=O)c2cc3ccccc3[nH]2)cc1 | > 256 µg/mL | fractional inhibitory concentration index (FICI) [12]: 0.56; MIC [13]: 0.0625 µg/mL
 |  | 150 µM | CC(C)c1ccc(OCC(=O)NNC(=S)NC(=O)c2ccncc2)cc1 | > 512 µg/mL | 
 |  | 50 µM | CC(C)c1ccc(OCC(=O)NNC(=S)NC(=O)c2cnco2)cc1 | 64 µg/mL | 
 |  |  | COc1ccc2[nH]c(C(=O)NC(=S)NNC(=O)COc3ccc(C(C)C)cc3)cc2c1 | 32 µg/mL | 
 |  | < 50 µM | CC(C)c1ccc(OCC(=O)NNC(=S)NC(=O)c2cc3ccc(Cl)cc3[nH]2)cc1 | 32 µg/mL | 
> 250 µM | 128 µg/mL (≈ 311 µM) | 25 µM | CC(C)c1ccc(OCC(=O)NNC(=S)NC(=O)c2coc3ccccc23)cc1 | 128 µg/mL | 
250 µM |  | 150 µM | CC(C)c1ccc(OCC(=O)NNC(=S)NC(=O)c2ccoc2)cc1 | 16 µg/mL | 
 |  | 32 µM | CC(C)c1ccc(OCC(=O)NNC(=S)NC(=O)/C=C/c2ccco2)cc1 | > 256 µg/mL | 
 |  | 160 µM | CC(C)c1ccc(OCC(=O)NNC(=S)NC(=O)c2cccnc2)cc1 | > 256 µg/mL | 
 | > 256 µg/mL | 26 µM | CC(C)c1ccc(OCC(=O)NNC(=S)NC(=O)/C=C/c2cc3ccccc3o2)cc1 | 256 µg/mL | 
 |  | 90 µM | CC(C)c1ccc(OCC(=O)NNC(=S)NC(=O)c2c[nH]c3ccccc23)cc1 | > 128 µg/mL | MIC [6]: 0.0625 µg/mL; fractional inhibitory concentration index (FICI) [9]: 0.5
50 µM | > 256 µg/mL |  | COc1ccc2cc(C(=O)NC(=S)NNC(=O)COc3ccc(C(C)C)cc3)[nH]c2c1 | > 512 µg/mL | 
> 250 µM | 16 µg/mL (≈ 44.4 µM) | 25 µM | CC(C)c1ccc(OCC(=O)NNC(=S)NC(=O)c2ccc[nH]2)cc1 | 16 µg/mL | 
 |  | 395 µM | CC(C)c1ccc(OCC(=O)NNC(=S)NC(=O)c2ccsc2)cc1 | > 256 µg/mL | 

SMILES | IC50 [2] | MIC [3] | IC50 [4] | MTC [1] | further results
CC(C)c1ccc(OCC(=O)NNC(=S)NC(=O)c2cc3ccccc3o2)cc1 |  | 32 µg/mL (≈ 77.8 µM) | 1 µM | > 128 µg/mL | fractional inhibitory concentration index (FICI) [5]: 0.508; MIC [6]: 0.0312 µg/mL; fractional inhibitory concentration index (FICI) [7]: 0.25
CC(C)c1ccc(OCC(=O)NNC(=S)NC(=O)c2ccco2)cc1 |  | 16 µg/mL (≈ 44.3 µM) | 140 µM | > 128 µg/mL | fractional inhibitory concentration index (FICI) [7]: 0.49; MIC [10]: 0.0625 µg/mL
